The list is not random: actives were taken first. Their share in the collection is about 4.7%.
aSyn 5UTR inh: MLPCN primary screen, SNCA 5' untranslated region; alpha-synuclein 5'UTR reporter, inhibitor activity; inhibition, % (tested at 7.5 µM); hit rate 0.82% among 300,000; in the data active = inhibition above about 60%;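 note: H4 neuroglioblastoma cells stably carrying SNCA 5'UTR luciferase fusion; 0% = DMSO wells and 100% = positive control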
Mdm2 MdmX PPI: inhibitors of human Mdm2-MdmX association, primary screen, cell-based, luminescence, split luciferase, SaOS-2, uHTS; Protein Mdm4 (Homo sapiens) + E3 ubiquitin-protein ligase Mdm2 (Homo sapiens), …; hit rate 3% among 330,000; SaOS-2 split-luciferase Mdm2/MdmX complementation; inhibition, % at 8 µM;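 active = inhibition of at least 50% at 8 µM in the primary screen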
Target sequence (O15151 whole entry, looked up): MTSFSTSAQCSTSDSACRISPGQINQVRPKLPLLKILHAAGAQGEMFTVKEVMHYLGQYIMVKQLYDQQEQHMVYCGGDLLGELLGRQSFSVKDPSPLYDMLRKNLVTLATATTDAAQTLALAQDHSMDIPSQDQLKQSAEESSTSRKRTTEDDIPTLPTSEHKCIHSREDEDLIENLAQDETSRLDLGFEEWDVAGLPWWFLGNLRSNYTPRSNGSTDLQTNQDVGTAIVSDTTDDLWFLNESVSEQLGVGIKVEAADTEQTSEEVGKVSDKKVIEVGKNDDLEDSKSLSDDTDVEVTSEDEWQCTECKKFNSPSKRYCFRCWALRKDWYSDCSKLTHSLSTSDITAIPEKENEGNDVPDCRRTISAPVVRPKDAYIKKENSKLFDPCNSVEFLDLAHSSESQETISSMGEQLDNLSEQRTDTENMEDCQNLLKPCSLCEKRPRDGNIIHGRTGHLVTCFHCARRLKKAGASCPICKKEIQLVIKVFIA
Target sequence (Q00987 whole entry, looked up): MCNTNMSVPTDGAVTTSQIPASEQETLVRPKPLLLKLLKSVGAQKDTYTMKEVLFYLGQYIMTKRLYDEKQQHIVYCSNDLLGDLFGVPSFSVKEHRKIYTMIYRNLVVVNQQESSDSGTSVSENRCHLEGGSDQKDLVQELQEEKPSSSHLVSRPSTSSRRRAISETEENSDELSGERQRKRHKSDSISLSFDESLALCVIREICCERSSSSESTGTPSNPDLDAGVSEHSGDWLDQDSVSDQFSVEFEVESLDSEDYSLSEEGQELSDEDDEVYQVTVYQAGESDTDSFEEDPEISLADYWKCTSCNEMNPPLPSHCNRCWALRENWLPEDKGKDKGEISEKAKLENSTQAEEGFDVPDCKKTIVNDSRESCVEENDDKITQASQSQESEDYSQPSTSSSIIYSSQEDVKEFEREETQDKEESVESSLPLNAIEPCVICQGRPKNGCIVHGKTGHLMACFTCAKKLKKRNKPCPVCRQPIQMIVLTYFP
697 NFkB inh: inhibitors of PMA/ionomycin-induced NF-kB reporter, 697 cells, primary screen, B-cell NF-kB inhibitor project, cell-based, luminescence, uHTS; 697 B-cell NF-kB luciferase reporter, 16 h; hit rate 0.33% among 330,000; inhibition, % at 4 µM; in the data active = inhibition above about 35%
Jurkat NFkB inh: inhibitors of induced NF-kB luciferase reporter, primary screen, TCR NF-kB activation inhibitor project, cell-based, luminescence, uHTS; AID 435003, 2010; inhibition, % at 4 µM; hit rate 0.53% among 330,000; Jurkat, PMA/ionomycin-induced NF-kB luciferase reporter; in the data active = inhibition above about 50%
IMP-1 inh: IMP-1 metallo-beta-lactamase inhibitors, primary screen, biochemical, epi-absorbance readout, Pseudomonas aeruginosa enzyme; purified IMP-1, nitrocefin hydrolysis, epi-absorbance fluorescence; inhibition, % at 5.6 µM; hit rate 0.45% among 290,000; AID 1556, 2009;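 active = inhibition above the mean plus 3 SD of all compounds in the same screening run, cut at about 4.5% in these data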;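 note: 0% = IMP-1 with DMSO and 100% = DMSO wells lacking enzyme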
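System: purified recombinant IMP-1 beta-lactamase. Medium: Zinc- and detergent-supplemented HEPES buffer, pH 7.1. Compound: one 5.6 µM dose […]. Schedule: 15 min preincubation plus 25 min reaction at 25 °C. Technique: Epi-absorbance fluorescence, 480 nm excitation, 530 nm emission.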
VIM-2 inhibitor: VIM-2 metallo-beta-lactamase inhibitors, primary screen, biochemical, epi-absorbance readout, Pseudomonas aeruginosa enzyme; hit rate 0.89% among 290,000; AID 1527, 2009; inhibition, % at 5.6 µM; purified VIM-2, nitrocefin hydrolysis, epi-absorbance fluorescence;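 active = inhibition above the mean of all tested compounds plus 3 SD, cutoff set per screening run, cut at about 7.5% in these data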;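 note: red hydrolysis product quenches plate fluorescence so inhibitors raise well fluorescence; 0% = enzyme with DMSO and 100% = DMSO without enzyme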
697 NFkB conf: PMA/ionomycin-induced NF-kB reporter inhibitors, 697 retest, confirmation, B-cell NF-kB inhibitor project, cell-based, luminescence, single concentration; 697 B-cell NF-kB luciferase, 16 h; inhibition, % at 4 µM; hit rate 35% among 2,000; shares compounds with 697 NFkB inh; in the data active = inhibition mostly above about 28%, no sharp cut-off; inactive = mostly below about 22%
An asterisk follows results filed as active; x = no result given.

SMILES	aSyn 5UTR inh	Mdm2 MdmX PPI	697 NFkB inh	Jurkat NFkB inh	IMP-1 inh	VIM-2 inhibitor	697 NFkB conf
O=C(Nc1cccnc1Cl)c1cc(-c2ccc(O)cc2)on1	-50	-19	-9	-23	-1	0	x
CCOc1ccc(/C=C2\SC(=S)N(CCC(=O)Nc3cccc(C(=O)O)c3)C2=O)cc1	18	-9	68*	29	-3	-3	68*
O=C(CSc1ccc(Br)cc1)NC1CCCCCC1	x	-24	-23	-21	x	x	x
Cc1ccccc1/C=C/c1cc[n+](C)cc1	-37	11	1	3	-2	0	x
O=C(CCCN1C(=O)/C(=C/c2ccc3c(c2)OCO3)SC1=S)Nc1ccc(C(=O)O)cc1	102*	30	78*	20	-1	1	78*
CCOc1ccc(NC(=O)CN(C)C(=O)c2ccc(N3CCCCCC3)c([N+](=O)[O-])c2)cc1OCC	5	28	42*	-14	x	x	3
CC(=O)NC(c1cc(F)c2cccnc2c1O)C1CC1 (configuration not stated)	x	30	-9	15	x	x	x
CCc1noc(C)c1C(=O)NC1CCCc2c1cnn2-c1cc(C)cc(C)c1 (configuration not stated)	11	19	-91	-21	-6	-1	x
Cc1ccc(Nc2nc(=O)c3cccnc3s2)c(Br)c1	42	49	-283	8	-4	-5	-254
CCOC(=O)Cc1csc(NC(=S)NC(=O)c2ccc(C)cc2)n1	27	16	70*	-5	0	-3	89*
Cc1c(O)c(CN2CCCCC2)cc2c1oc(=O)c1ccccc12	-1	15	-25	-11	-2	5	x
O=C(O)CCSc1ncnc2sc(-c3ccccc3)cc12	88*	4	81*	22	-2	-2	62*
CC(C)c1ccc(/C=C2\SC(=S)N(CCC(=O)NCCCn3ccnc3)C2=O)cc1	98*	14	38*	-8	0	0	38*
Cc1cc(N(C)C)ccc1N=Nc1ccc(N)cc1	-41	-148	69*	-10	x	x	79*
O=C(Nc1cccc(OC(=O)c2ccc(Br)o2)c1)c1ccccc1	-66	-7	-20	-12	0	0	x
CCc1ccc(/C=C2/SC(=S)N(CCC(=O)Nc3cccnc3)C2=O)cc1	30	28	77*	22	0	0	67*
Cc1ccc(-n2c(SCC(=O)N(C)C3CCS(=O)(=O)C3)nc3ccccc3c2=O)c(C)c1 (configuration not stated)	x	4	6	4	x	x	x
CC(On1c(-c2ccccc2)nc2ccc(Cl)cc21)C(=O)O (configuration not stated)	-62	1	-35	-31	-2	-1	x
O=S(=O)(c1ccc(S(=O)(=O)N(Cc2ccc(F)cc2)C2CCCC2)cc1)N1CCCC1	17	x	x	x	-1	-2	x
CCOc1ccc(-n2c(SCC(=O)Nc3ccc4c(c3)OCCO4)nc3c(c2=O)SCC3)cc1	x	19	38*	-16	0	1	32*
COc1ccc(Cl)cc1C(=O)NCCCn1ccnc1	11	4	-20	-10	3	6	x
COc1ccc(CN2C(=O)c3cccnc3C2=O)cc1S(=O)(=O)NC1CCCCC1C (configuration not stated)	-6	19	-34	-1	-2	0	x
CN(Cc1cnn(Cc2ccccc2)c1)C(=O)c1cccc(S(=O)(=O)N2CCOCC2)c1	x	38	-8	21	x	x	x
Clc1cccc(-c2cc3nc4c(c(NCc5ccco5)n3n2)CCCC4)c1	-115	-66	-327	-111	-2	-2	-347
COc1ccc(NC(=O)CSc2nnc(N)s2)cc1S(=O)(=O)N1CCCCC1	x	27	9	2	x	x	x
SMILES	aSyn 5UTR inh	Mdm2 MdmX PPI	697 NFkB inh	Jurkat NFkB inh	IMP-1 inh	VIM-2 inhibitor	697 NFkB conf
CCCCCCCN1CCN=C1N(C)C	x	30	3	6	x	x	x
CC(=O)c1cccc(S(=O)(=O)Nc2cc(C(F)(F)F)ccc2N2CCOCC2)c1	x	20	39*	11	x	x	32*
CN(C)c1ccc2c3c(cccc13)C(=O)N(c1ccccc1)C2=O	9	15	5	-4	0	-1	x
COc1ccc(NC(=O)NCCCN2CCC(Cc3ccccc3)CC2)cc1	13	10	-28	3	0	0	x
COc1ccc2nc(NC(C)=O)sc2c1	12	-67	-95	-70	-2	-1	x
CCN(CC)c1ccc(/C=N/N(c2ccccc2)c2ccccc2)c(O)c1	-32	-6	-12	19	-3	-2	x
N#Cc1ccc(NCC(=O)Nc2ccc(S(=O)(=O)N3CCCCC3)cc2)cc1	x	3	-3	-4	x	x	x
O=C1CCCc2c1[nH]c1ccc(CN3CCCCC3)cc21	-6	50	38*	-15	-4	2	29*
CCNS(=O)(=O)c1ccc2c3c(cccc13)C(=O)N2	7	15	38*	5	-4	-3	19
COc1ccc(CN2CCNC(=O)C2CC(=O)NC2CCOCC2)c(F)c1 (configuration not stated)	-3	5	1	12	-2	-3	x
Cc1[nH][nH]c(=O)c1[C@@H](c1ccccc1[N+](=O)[O-])C(C#N)C#N	-2	-28	-1	-9	-2	0	x
COc1ccc(NC(=O)C(C)N2C(=O)c3ccccc3S2(=O)=O)c(OC)c1 (configuration not stated)	2	10	-21	1	x	x	x
COc1ccccc1NC(=O)N1CCN(c2ccc3nnc(-c4ccc(F)cc4)n3n2)CC1	16	23	35*	7	-2	2	9
Cc1ccnc(NS(=O)(=O)c2cc([N+](=O)[O-])ccc2C)c1	-14	-2	36*	-6	-2	-1	-4
COc1ccc(-c2noc(N3CCC(C(=O)Nc4cccc(OC)c4)CC3)n2)cc1	16	22	42*	20	-4	-1	34*
Cn1c(=O)cc(OCCCC(=O)NCc2ccccn2)c2ccccc21	11	17	36*	4	-3	-2	31*
O=c1[nH]c(SCc2ccc(Cl)cc2)nc2ccccc12	6	16	-62	0	-1	-2	x
COc1cccc(/C=N\NC(=O)c2sc(N)nc2C)c1OC	2	24	39*	2	0	-1	8

Screens from PubChem.
